ChEMBL document CHEMBL3098020, “Synthesis and biological evaluation of novel 2-amino-3-aroyl-4-neopentyl-5-substituted thiophene derivatives as allosteric enhancers of the A₁ adenosine receptor” (Bioorg Med Chem, 2014)

What was measured:
[1] = target: T1, Adenosine receptor A1 (Homo sapiens) (UniProt P30542); assay: Potentiation of [3H]CCPA binding to human adenosine A1 receptor expressed in CHO cell membranes at 10 uM after 90 mins relative to [3H]CCPA-treated control
T1 sequence (whole entry): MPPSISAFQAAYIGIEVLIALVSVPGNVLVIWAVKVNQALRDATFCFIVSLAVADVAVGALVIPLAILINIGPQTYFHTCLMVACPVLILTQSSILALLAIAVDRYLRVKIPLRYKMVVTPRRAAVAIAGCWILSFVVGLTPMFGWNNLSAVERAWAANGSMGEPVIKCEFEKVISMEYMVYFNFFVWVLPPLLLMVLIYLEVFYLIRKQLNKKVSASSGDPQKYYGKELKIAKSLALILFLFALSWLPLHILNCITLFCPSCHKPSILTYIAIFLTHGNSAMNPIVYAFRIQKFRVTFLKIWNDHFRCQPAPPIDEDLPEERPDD

[2] = target: T1, Adenosine receptor A1 (Homo sapiens); assay: Displacement of [3H]-DPCPX from human adenosine A1 receptor expressed in CHO cell membranes at 10 uM by scintillation counting analysis relative to control
Summary of the method: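 hA1-CHO membranes, pretreated with adenosine deaminase, in 50 mM Tris-HCl pH 7.4 with 1 nM [³H]DPCPX. Incubated 120 min at 25 °C. Compound 10 µM added from 100-fold DMSO stock, 1% DMSO final. Bound ligand collected on glass-fibre filters and counted by scintillation; percent inhibition of specific binding.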

[3] = target: Adenosine receptor A2a (Homo sapiens) (UniProt P29274); assay: Displacement of [3H]-ZM241385 from human adenosine A2A receptor expressed in CHO cell membranes at 10 uM by scintillation counting analysis relative to control
Chain of Adenosine receptor A2a (Homo sapiens) (P29274 whole entry): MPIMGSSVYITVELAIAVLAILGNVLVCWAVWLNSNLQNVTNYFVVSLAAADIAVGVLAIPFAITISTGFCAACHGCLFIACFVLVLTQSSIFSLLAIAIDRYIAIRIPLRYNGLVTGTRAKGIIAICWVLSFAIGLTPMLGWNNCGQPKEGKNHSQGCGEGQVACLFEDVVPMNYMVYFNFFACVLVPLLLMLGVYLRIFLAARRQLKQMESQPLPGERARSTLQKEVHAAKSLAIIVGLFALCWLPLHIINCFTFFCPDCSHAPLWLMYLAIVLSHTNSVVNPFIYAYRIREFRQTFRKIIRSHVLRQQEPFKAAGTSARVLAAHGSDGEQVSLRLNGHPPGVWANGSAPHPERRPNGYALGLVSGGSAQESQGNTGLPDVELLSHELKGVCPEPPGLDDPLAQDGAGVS
Summary of the method: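 A2A-expressing CHO membranes, pretreated with adenosine deaminase, in 50 mM Tris-HCl, 10 mM MgCl₂ pH 7.4 with 1 nM [³H]ZM 241385. Incubated 60 min at 4 °C. Compound 10 µM in 1% DMSO final. Filtration and scintillation counting; percent inhibition of specific binding.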

[4] = target: T1, Adenosine receptor A1 (Homo sapiens); assay: (§1) Allosteric enhancement of human adenosine A1 receptor expressed in CHO cells assessed as inhibition of forskolin-stimulated cAMP production at 10 uM preincubated for 10 mins followed by forskolin challenge measured after 5 mins by scintillation counting analysis relative to control; format: functional, cell-based
Summary of the method: (§2)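 hA1-CHO cells (10⁶ cells/mL) in phosphate buffer with adenosine deaminase 1.0 IU/mL and Ro 20-1724 0.5 mM, preincubated 10 min at 37 °C. Compound added for 10 min, alone or at 100 nM with CCPA 1 pM. Forskolin 1 µM added for 5 min, stopped with cold 6% TCA. cAMP measured by [³H]-cAMP competition protein-binding assay; percent inhibition versus control; three experiments.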

[5] = target: T1, Adenosine receptor A1 (Homo sapiens); assay: Potentiation of CCPA-induced displacement of [3H]-DPCPX from human adenosine A1 receptor expressed in CHO cell membranes at 10 uM after 90 mins relative to CCPA-treated control
Summary of the method: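 CCPA (0.01 nM–1 µM) competition against [³H]DPCPX in hA1-CHO membranes, with or without compound at 10 µM. Nonspecific binding defined with 1 µM DPCPX. Ki calculated from IC50 by the Cheng-Prusoff equation; CCPA Ki shift given as fold change; three experiments.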

[6] = target: T2, Adenosine receptor A3 (Homo sapiens) (UniProt P0DMS8); assay: Displacement of [3H]-MRE-3008-F20 from human adenosine A3 receptor expressed in CHO cell membranes at 10 uM by scintillation counting analysis relative to control
T2 sequence (whole entry): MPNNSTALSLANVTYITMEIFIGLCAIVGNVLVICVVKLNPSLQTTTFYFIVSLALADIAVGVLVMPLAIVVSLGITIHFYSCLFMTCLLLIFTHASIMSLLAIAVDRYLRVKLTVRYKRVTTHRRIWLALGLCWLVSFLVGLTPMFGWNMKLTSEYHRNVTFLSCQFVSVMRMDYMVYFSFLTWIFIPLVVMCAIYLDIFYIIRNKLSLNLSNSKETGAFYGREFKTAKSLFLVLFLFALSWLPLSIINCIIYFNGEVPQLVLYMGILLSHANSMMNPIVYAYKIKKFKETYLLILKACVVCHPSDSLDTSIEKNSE
Summary of the method: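 A3-expressing CHO membranes in 50 mM Tris-HCl, 10 mM MgCl₂, 1 mM EDTA pH 7.4 with 2 nM [³H]MRE-3008-F20. Incubated 120 min at 4 °C. Compound 10 µM in 1% DMSO final. Filtration and scintillation counting; percent inhibition of specific binding.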

[7] = target: T1, Adenosine receptor A1 (Homo sapiens); assay: as §1, with “100 nM” for “10 uM”, “analysis in presence of CCPA” for “analysis”; format: functional, cell-based; summary of the method: as §2

| fold change (FC) [1] | inhibition [2] | inhibition [3] | inhibition [4] | fold change (FC) [5] | inhibition [6] | inhibition [7] | SMILES |
| --- | --- | --- | --- | --- | --- | --- | --- |
| 3.5 | 1% | 1% | 40% | 2.2 | 1% | 43% | CC(C)(C)Cc1c(-c2ccccn2)sc(N)c1C(=O)c1ccc(Cl)cc1 |
| 3.3 | 1% | 1% | 38% | 2 | 1% | 35% | Cc1ccc(C(=O)c2c(CC(C)(C)C)csc2N)cc1 |
| 2.5 | 1% | 1% | 27% | 1.7 | 1% | 31% | CC(C)(C)Cc1c(-c2cn[nH]c2)sc(N)c1C(=O)c1ccc(Cl)cc1 |
